Test results taken from ChEMBL document CHEMBL1143977, “Disruption of Kv1.1 N-type inactivation by novel small molecule inhibitors (disinactivators)” (Bioorg Med Chem, 2008).
pEC50: −log10 of the molar value. Calls of active or inactive are those of the source. The rule behind the calls is not given here.

Legend:
[1] = target: T1, Potassium voltage-gated channel subfamily A member 4 (Homo sapiens, UniProt P22459); assay: Inhibition of Kv1.4 channel inactivation expressed in xenopus oocytes at 50 uM by voltage clamp assay; format: cell-based; set-up: scale not given: the % may be the effect or the level left; conditions: Oocyte
T1 sequence (P22459 whole entry, the tested form may be a part): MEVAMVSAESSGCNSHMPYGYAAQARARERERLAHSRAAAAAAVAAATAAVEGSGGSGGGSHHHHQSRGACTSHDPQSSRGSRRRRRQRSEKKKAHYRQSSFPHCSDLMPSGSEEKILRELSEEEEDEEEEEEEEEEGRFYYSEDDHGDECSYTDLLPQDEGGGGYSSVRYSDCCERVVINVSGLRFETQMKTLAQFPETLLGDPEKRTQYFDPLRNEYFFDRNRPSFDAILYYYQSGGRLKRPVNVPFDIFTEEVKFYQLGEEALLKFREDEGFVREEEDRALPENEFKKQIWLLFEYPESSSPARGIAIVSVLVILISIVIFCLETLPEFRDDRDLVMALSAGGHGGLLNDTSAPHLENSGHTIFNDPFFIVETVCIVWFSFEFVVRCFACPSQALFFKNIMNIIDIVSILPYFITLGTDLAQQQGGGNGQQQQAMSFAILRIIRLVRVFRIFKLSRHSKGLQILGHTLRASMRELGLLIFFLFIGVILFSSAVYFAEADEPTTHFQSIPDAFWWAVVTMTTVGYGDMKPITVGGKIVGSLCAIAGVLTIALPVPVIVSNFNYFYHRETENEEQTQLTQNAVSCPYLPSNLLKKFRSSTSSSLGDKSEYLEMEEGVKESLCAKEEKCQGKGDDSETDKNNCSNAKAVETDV
In short: (§1)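 Kv1.4 expressed in stage V–VI Xenopus oocytes and recorded 1–4 days after injection. Two-electrode voltage clamp in perfused ND-96 (pH 7.6), held at −80 mV with 200 ms steps to +50 mV. Compound up to 50 µM, current followed 2–8 min after application. Disinactivation = 100·Iss/Ipeak, three experiments.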

[2] = target: T2, Potassium voltage-gated channel subfamily A member 1 (Homo sapiens, UniProt Q09470); assay: Inhibition of Kvbeta-1-mediated inactivation of Kv1.1 channel expressed in xenopus oocytes at 150 uM by voltage clamp assay; format: cell-based; set-up: scale not given: the % may be the effect or the level left; conditions: Oocyte
T2 sequence (Q09470 whole entry): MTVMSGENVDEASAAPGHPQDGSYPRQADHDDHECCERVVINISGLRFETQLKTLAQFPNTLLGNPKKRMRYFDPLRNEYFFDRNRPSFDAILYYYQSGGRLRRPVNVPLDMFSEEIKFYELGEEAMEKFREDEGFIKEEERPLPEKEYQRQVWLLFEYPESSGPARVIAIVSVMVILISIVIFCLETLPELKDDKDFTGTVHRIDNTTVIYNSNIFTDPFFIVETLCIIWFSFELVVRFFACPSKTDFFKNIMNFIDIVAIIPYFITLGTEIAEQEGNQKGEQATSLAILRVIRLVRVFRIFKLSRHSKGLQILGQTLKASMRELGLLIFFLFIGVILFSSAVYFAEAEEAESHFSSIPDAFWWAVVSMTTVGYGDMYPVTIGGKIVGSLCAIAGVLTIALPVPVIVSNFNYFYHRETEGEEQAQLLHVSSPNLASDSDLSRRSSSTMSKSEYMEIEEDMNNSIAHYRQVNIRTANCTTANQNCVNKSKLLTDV

[3] = target: T3, A-type voltage-gated potassium channel KCND2 (Homo sapiens) (UniProt Q9NZV8); assay: Inhibition of Kv4.2 channel inactivation expressed in xenopus oocytes at 30 uM by voltage clamp assay; format: cell-based; conditions: Oocyte
T3 sequence (whole entry): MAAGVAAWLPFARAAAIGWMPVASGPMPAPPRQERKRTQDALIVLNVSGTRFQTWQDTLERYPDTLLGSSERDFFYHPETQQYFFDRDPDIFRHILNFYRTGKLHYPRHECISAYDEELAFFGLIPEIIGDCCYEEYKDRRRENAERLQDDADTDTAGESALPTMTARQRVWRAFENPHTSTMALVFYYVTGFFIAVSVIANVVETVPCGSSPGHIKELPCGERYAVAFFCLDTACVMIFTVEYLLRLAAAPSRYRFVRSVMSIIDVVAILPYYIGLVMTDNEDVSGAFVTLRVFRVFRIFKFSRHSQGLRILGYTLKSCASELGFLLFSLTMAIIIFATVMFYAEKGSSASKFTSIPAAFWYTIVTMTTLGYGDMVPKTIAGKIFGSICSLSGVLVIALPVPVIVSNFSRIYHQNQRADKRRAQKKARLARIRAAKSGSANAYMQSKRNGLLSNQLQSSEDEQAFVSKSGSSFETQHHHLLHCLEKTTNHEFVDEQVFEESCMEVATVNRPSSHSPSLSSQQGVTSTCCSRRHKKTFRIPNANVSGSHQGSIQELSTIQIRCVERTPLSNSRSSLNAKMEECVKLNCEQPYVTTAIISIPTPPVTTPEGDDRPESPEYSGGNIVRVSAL

Mus musculus [4] = assay: Anticonvulsant activity in ip dosed CF1 mouse assessed as inhibition of pentylenetetrazole-induced seizure; format: functional
In short: (§2)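 Male CF-1 mice, 20–25 g, free access to food and water. Compound in 2% Tween 80/1% methylcellulose/saline given ip 30 min before PTZ 85 mg/kg sc. Mice observed 30 min in individual chambers. Groups of eight scored for presence or absence of clonic seizure (forelimb and hindlimb paddling with loss of righting). ED50 in mg/kg, or number of mice seizing out of eight.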

[5] = target: T2, Potassium voltage-gated channel subfamily A member 1; assay: Inhibition of Kvbeta-1-mediated inactivation of Kv1.1 channel expressed in xenopus oocytes at 50 uM by voltage clamp assay; format: cell-based; set-up: scale not given: the % may be the effect or the level left; conditions: Oocyte
In short: (§3)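 Stage V–VI Xenopus oocytes injected with ~0.5–5 ng mRNA and kept 1–4 days in ND-96 (pH 7.6). Either Kv1.1 plus Kvβ1 RNA at 1:160, or a chimera (Kvβ1 residues 1–70 fused through a Ser to Kv1.1 N-terminus). Two-electrode clamp in perfused ND-96 with 3 M KCl electrodes. Held at −80 mV, stepped 200 ms to +50 mV. Disinactivation = 100·Iss/Ipeak, ≥3 experiments, mean ± SEM. EC50 from logistic fit.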

[6] = target: T4, Voltage-gated potassium channel subfamily A member 1/beta-1 (Homo sapiens, UniProt Q09470+Q14722); assay: Inhibition of Kv1.1/Kvbeta1 N terminal chimera channel inactivation expressed in xenopus oocytes at 50 uM by voltage clamp assay; format: cell-based; set-up: scale not given: the % may be the effect or the level left; conditions: Oocyte; in short: as §3
T4 sequence (Q09470 whole entry): as the sequence (Q09470 whole entry) above
T4 sequence (Q14722 whole entry): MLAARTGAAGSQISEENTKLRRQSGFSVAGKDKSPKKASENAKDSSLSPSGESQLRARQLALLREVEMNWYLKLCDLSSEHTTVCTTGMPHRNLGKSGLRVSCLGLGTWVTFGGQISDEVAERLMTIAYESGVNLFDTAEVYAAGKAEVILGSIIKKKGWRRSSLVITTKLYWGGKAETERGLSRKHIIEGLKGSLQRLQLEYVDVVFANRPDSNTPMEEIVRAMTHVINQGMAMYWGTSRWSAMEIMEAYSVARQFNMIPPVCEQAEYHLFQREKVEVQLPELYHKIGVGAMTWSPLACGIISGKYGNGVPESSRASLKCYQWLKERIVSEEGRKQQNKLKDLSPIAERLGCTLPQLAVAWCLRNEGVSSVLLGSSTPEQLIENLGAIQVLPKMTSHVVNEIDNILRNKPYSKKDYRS

[7] = target: T2, Potassium voltage-gated channel subfamily A member 1; assay: Inhibition of Kvbeta-1-mediated inactivation of Kv1.1 channel expressed in xenopus oocytes at 200 uM by voltage clamp assay; format: cell-based; set-up: scale not given: the % may be the effect or the level left; conditions: Oocyte
[8] = target: T2, Potassium voltage-gated channel subfamily A member 1; assay: Inhibition of Kv-beta-1 mediated inactivation of Kv1.1 channel assessed as intracellular calcium accumulation in Tsa201 cells at 50 uM by FLIPR assay; format: cell-based
In short: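 Tsa201 cells plated at 50,000/well and used the following day. Loaded with 3 µM Fluo-4 AM in HBSS with 2.5 mM probenecid, 60 min at 37 °C, then washed into calcium-free HBSS. Baseline read 5 s, compound added at final 50 µM (A23187 reference at 10 µM), fluorescence followed 3 min. Signal normalized to background. BAPTA-AM 10 µM counter-check for autofluorescence.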

Mus musculus [9] = assay: Anticonvulsant activity in CF1 mouse assessed as inhibition of pentylenetetrazole-induced seizure at 100 mg/kg, ip; format: functional, organism-based; set-up: dose 100 mg/kg; in short: as §2
[10] = target: T2, Potassium voltage-gated channel subfamily A member 1; assay: Inhibition of Kv-beta-1 mediated inactivation of Kv1.1 channel assessed as intracellular calcium accumulation in Tsa201 cells at 50 uM by FLIPR assay
[11] = target: T1, Potassium voltage-gated channel subfamily A member 4; assay: Inhibition of Kv1.4 channel inactivation expressed in xenopus oocytes by voltage clamp assay; format: cell-based, Oocyte; in short: as §1
[12] = target: T2, Potassium voltage-gated channel subfamily A member 1; assay: Inhibition of Kvbeta-1-mediated inactivation of Kv1.1 channel expressed in xenopus oocytes by voltage clamp assay; format: cell-based, Oocyte; in short: as §3
[13] = target: T4, Voltage-gated potassium channel subfamily A member 1/beta-1; assay: Inhibition of Kv1.1/Kvbeta1 N terminal chimera channel inactivation expressed in xenopus oocytes by voltage clamp assay; format: cell-based, Oocyte; in short: as §3

Row | Activity [3] | Activity [5] [%] | Compound | ED50 (Mus musculus [4]) [mg/kg] | also measured
1 | inactive | – | CC1(C)CC(=O)C(C(=O)Nc2ccc(Cl)cc2C(F)(F)F)C(=O)C1 | 66 | Activity [1]: 5%; Activity [2]: 45%
2 | inactive | 52.5 | CC1(c2ccccc2)NC(=O)N(C(=O)/C=C/c2ccc(F)cc2)C1=O (stereo not drawn) | – | Activity [6]: 34%
3 | inactive | 18.5 | CC1(C)CC(=O)C(C(=O)Nc2cccc(C(F)(F)F)c2)C(=O)C1 | 32 | Activity [7]: 40%
4 | inactive | 96.3 | O=C(Nc1ccc([N+](=O)[O-])cc1)C1C(=O)C2=C(CCCC2)C1=O | – | Activity [8]: Active; Activity (Mus musculus [9]): inactive; Activity [10]: Active
5 | inactive | – | CC1(C)OCC(Br)([N+](=O)[O-])CO1 | 139 | pEC50 [11]: 5.64; pEC50 [12]: 5.37; pEC50 [13]: 4.78
6 | inactive | 18.8 | C[C@@]1(c2ccccc2)NC(=O)N(C(=O)C2=Cc3cc(Cl)ccc3OC2)C1=O | – | Activity [6]: 37%
7 | inactive | – | O=[N+]([O-])C1(Br)COC(c2ccccc2)OC1 (stereo not drawn) | – | pEC50 [11]: 5.89; pEC50 [12]: 5.15; pEC50 [13]: 5.05
